Measured values from ChEMBL document CHEMBL3425508, “Discovery of potent hexapeptide agonists to human neuromedin u receptor 1 and identification of their serum metabolites” (ACS Med Chem Lett, 2015).
Active and inactive are the calls of the source. No cut-off for these calls is given here. Non-standard residues stand in square brackets, D forms with d. Residues, ends and D or L forms follow the SMILES beside them. *: point of attachment. Phe(4-F) = N[C@@H](Cc1ccc(F)cc1)C(=O)O; Acetyl(2-thienyl) = O=C(Cc1cccs1)*; Hydrocinnamoyl = O=C(CCc1ccccc1)*; 4Pal = N[C@@H](Cc1ccncc1)C(=O)O; PhAc = O=C(Cc1ccccc1)*

Columns and labels:
Neuromedin-U receptor 2 = Neuromedin-U receptor 2 (Homo sapiens, UniProt Q9GZQ4); experiment: Agonist activity at human NMUR2 expressed in CHO cells assessed as intracellular calcium flux at 1 and 10 nM by Fluo-4 AM dye based fluorometric imaging method relative to 1000 nM human neuromedin U; type: functional, cell-based
[1] = target: T1, Neuromedin-U receptor 1 (Homo sapiens) (UniProt Q9HB89); experiment: Agonist activity at human NMUR1 expressed in CHO cells assessed as intracellular calcium flux at 1 and 10 nM by Fluo-4 AM dye based fluorometric imaging method relative to 1000 nM human neuromedin U; type: functional, cell-based
T1 sequence (whole entry): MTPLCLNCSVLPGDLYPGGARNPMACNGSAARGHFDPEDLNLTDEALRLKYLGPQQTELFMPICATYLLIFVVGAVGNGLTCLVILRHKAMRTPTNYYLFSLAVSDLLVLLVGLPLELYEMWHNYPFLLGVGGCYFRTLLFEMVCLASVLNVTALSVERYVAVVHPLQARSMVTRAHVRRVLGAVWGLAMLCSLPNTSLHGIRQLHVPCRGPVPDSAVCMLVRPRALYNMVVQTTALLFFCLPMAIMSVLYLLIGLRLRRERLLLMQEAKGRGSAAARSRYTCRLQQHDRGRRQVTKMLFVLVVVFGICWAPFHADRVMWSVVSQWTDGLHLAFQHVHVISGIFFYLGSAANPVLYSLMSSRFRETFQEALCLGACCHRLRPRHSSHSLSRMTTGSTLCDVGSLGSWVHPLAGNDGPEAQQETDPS

[2] = Drug metabolism in 25% rat serum assessed as drug recovery at 1 mM incubated for 60 mins at 37 degC by RP-HPLC method; type: ADME, cell-free; details: read-out: Drug recovery
How it was run: (§1)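 Peptides incubated in 25% rat serum at 37 °C and sampled over time (10, 30, 60 min). Samples extracted on Sep-Pak C18 cartridges and analysed by C18 RP-HPLC with UV detection at 220 nm. Metabolites identified by mass spectrometry. Recovery of intact peptide measured at 10 or 60 min, in triplicate.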

Serum [3] = experiment: Drug level in 25% rat serum treated with 1 mM (S)-2-((S)-2-((S)-1-((6S,9S,12S)-1-amino-9-benzyl-1-imino-12-isobutyl-8,11,14-trioxo-16-phenyl-2,7,10,13-tetraazahexadecanecarbonyl)pyrrolidine-2-carboxamido)-5-guanidinopentanamido)succinamide assessed as compound formation at 37 degC by RP-HPLC method; type: ADME, cell-free; how it was run: as §1
Serum [4] = experiment: (§2) Retention time in 25% rat serum treated with 1 mM (S)-2-((S)-2-((S)-1-((S)-2-((S)-2-((S)-3-(1H-indol-3-yl)-2-(2-(thiophen-2-yl)acetamido)propanamido)-3-(4-fluorophenyl)propanamido)-5-guanidinopentanoyl)pyrrolidine-2-carboxamido)-5-guanidinopentanamido)succinamide incubated for 10 mins at 37 degC by RP-HPLC method; type: ADME, cell-free; how it was run: as §1
Serum [5] = experiment: Drug metabolism in 25% rat serum assessed as cleavage at C-terminal Arg-Asn site at 1 mM at 37 degC by RP-HPLC method; type: ADME, cell-free; details: 1000 µM; how it was run: as §1
Neuromedin-U receptor 1 = target: T2, Neuromedin-U receptor 1 (Homo sapiens, UniProt Q9HB89); experiment: Agonist activity at human NMUR1 expressed in CHO cells assessed as intracellular calcium flux at by Fluo-4 AM dye based fluorometric imaging method; type: functional, cell-based
T2 sequence (Q9HB89 whole entry): T1 sequence (whole entry)
How it was run: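 Dose–response Ca2+ mobilization in CHO cells stably expressing human NMUR1 or NMUR2. Peptides run at 10^-12–10^-6 M with hNMU as reference. EC50 and intrinsic activity derived from the curves. Triplicate determinations.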

Serum [6] = experiment: Drug level in 25% rat serum treated with 1 mM (S)-2-((S)-2-((S)-1-((6S,9S,12S)-12-((1H-indol-3-yl)methyl)-1-amino-9-benzyl-1-imino-8,11,14-trioxo-15-(thiophen-2-yl)-2,7,10,13-tetraazapentadecanecarbonyl)pyrrolidine-2-carboxamido)-5-guanidinopentanamido)succinamide assessed as compound formation at 37 degC by RP-HPLC method; type: ADME, cell-free; how it was run: as §1
Serum [7] = experiment: as §2, with “30” for “10”; type: ADME, cell-free; details: 0.5 h; how it was run: as §1
Serum [8] = experiment: Drug metabolism in 25% rat serum assessed as cleavage at Phe(2)-Arg(3) site at 1 mM at 37 degC by RP-HPLC method; type: ADME, cell-free; details: 1000 µM; how it was run: as §1
[9] = Drug metabolism in 25% rat serum assessed as drug recovery at 1 mM incubated for 10 mins at 37 degC by RP-HPLC method; type: ADME, cell-free; details: read-out: Drug recovery; how it was run: as §1
Serum [10] = experiment: Drug metabolism in 25% rat serum assessed as formation of 2-thienylacetyl-Trp1-Phe2-OH at 1 mM at 37 degC by RP-HPLC method; type: ADME, cell-free; details: 1000 µM; how it was run: as §1
Serum [11] = experiment: Drug metabolism in 25% rat serum assessed as formation of 2-thienylacetyl-Trp1-Phe2-Arg3-Pro4-Arg5-OH at 1 mM at 37 degC by RP-HPLC method; type: ADME, cell-free; details: 1000 µM; how it was run: as §1
Serum [12] = experiment: Drug metabolism in 25% rat serum assessed as cleavage at Arg(5)-Asn(6) site at 1 mM at 37 degC by RP-HPLC method; type: ADME, cell-free; details: 1000 µM; how it was run: as §1
Serum [13] = experiment: Drug metabolism in 25% rat serum assessed as formation of 3-phenylpropionyl-Leu1-Phe2-Arg3-Pro4-Arg5-OH at 1 mM at 37 degC by RP-HPLC method; type: ADME, cell-free; details: 1000 µM; how it was run: as §1
Serum [14] = experiment: Drug metabolism in 25% rat serum assessed as formation of 3-phenylpropionyl-Leu1-Phe2-OH at 1 mM at 37 degC by RP-HPLC method; type: ADME, cell-free; details: 1000 µM; how it was run: as §1

Neuromedin-U receptor 2, sequence (Q9GZQ4 whole entry): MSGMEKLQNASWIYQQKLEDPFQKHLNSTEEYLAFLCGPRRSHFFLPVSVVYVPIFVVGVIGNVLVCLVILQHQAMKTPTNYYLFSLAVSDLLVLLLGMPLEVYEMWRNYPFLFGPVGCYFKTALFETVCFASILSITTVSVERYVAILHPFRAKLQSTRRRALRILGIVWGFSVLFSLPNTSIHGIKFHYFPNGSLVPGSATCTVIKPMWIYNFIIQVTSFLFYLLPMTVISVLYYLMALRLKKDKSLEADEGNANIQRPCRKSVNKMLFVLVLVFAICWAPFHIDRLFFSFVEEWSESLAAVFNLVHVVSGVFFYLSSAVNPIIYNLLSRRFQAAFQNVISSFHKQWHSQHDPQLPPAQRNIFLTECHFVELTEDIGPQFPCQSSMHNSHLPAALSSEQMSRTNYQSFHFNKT

## N=C(N)NCCC[C@H](NC(=O)[C@@H]1CCCN1C(=O)[C@H](CCCNC(=N)N)NC(=O)[C@H](Cc1c[nH]cn1)NC(=O)[C@H](Cc1c[nH]c2ccccc12)NC(=O)Cc1cccs1)C(=O)N[C@@H](CC(N)=O)C(N)=O ({Acetyl(2-thienyl)}-WHRPRN-NH2)
Neuromedin-U receptor 2
  Activity: inactive
[1]
  Activity: inactive

## N=C(N)NCCC[C@H](NC(=O)[C@@H]1CCCN1C(=O)[C@H](CCCNC(=N)N)NC(=O)[C@H](Cc1ccncc1)NC(=O)[C@H](Cc1c[nH]c2ccccc12)NC(=O)Cc1cccs1)C(=O)N[C@@H](CC(N)=O)C(N)=O ({Acetyl(2-thienyl)}-W[4Pal]RPRN-NH2)
Neuromedin-U receptor 2
  Activity: inactive
[1]
  Activity: inactive

## CC(C)C[C@H](NC(=O)CCc1ccccc1)C(=O)N[C@@H](Cc1ccccc1)C(=O)N[C@@H](CCCNC(=N)N)C(=O)N1CCC[C@H]1C(=O)N[C@@H](CCCNC(=N)N)C(=O)O (Hydrocinnamoyl-LFRPR-OH)
[2]
  remaining at 1 h, 1000 µM: 56.9%
Serum [3]
  Drug metabolism: metabolite_detected

## CC(C)C[C@H](NC(=O)CCc1ccccc1)C(=O)N[C@@H](Cc1ccccc1)C(=O)O (Hydrocinnamoyl-Leu-Phe-OH)
Serum [3]
  Drug metabolism: metabolite_detected

## N=C(N)NCCC[C@H](NC(=O)[C@@H]1CCCN1C(=O)[C@H](CCCNC(=N)N)NC(=O)[C@H](Cc1ccc(F)cc1)NC(=O)[C@H](Cc1c[nH]c2ccccc12)NC(=O)Cc1cccs1)C(=O)O ({Acetyl(2-thienyl)}-W[Phe(4-F)]RPR-OH)
[2]
  remaining at 1 h, 1000 µM: 54%
Serum [4]
  Retention_time: 43.7 min

## H-FRVDEEFQSPFASQSRGYFLFRPRN-NH2
Serum [5]
  Drug metabolism: metabolite_detected
Neuromedin-U receptor 1
  EC50: 0.14 nM

## N=C(N)NCCC[C@H](NC(=O)[C@@H]1CCCN1C(=O)[C@H](CCCNC(=N)N)NC(=O)[C@H](Cc1ccccc1)NC(=O)[C@H](Cc1c[nH]c2ccccc12)NC(=O)Cc1cccs1)C(=O)O ({Acetyl(2-thienyl)}-WFRPR-OH)
[2]
  remaining at 1 h, 1000 µM: 44.7%
Serum [6]
  Drug metabolism: metabolite_detected

## N=C(N)NCCC[C@H](NC(=O)[C@@H]1CCCN1C(=O)[C@H](CCCNC(=N)N)NC(=O)[C@H](Cc1ccccc1)NC(=O)[C@H](Cc1ccccc1)NC(=O)Cc1ccccc1)C(=O)N[C@@H](CC(N)=O)C(N)=O (PhAc-FFRPRN-NH2)
Neuromedin-U receptor 2
  Activity: inactive
[1]
  Activity: inactive

## O=C(Cc1cccs1)N[C@@H](Cc1c[nH]c2ccccc12)C(=O)N[C@@H](Cc1ccc(F)cc1)C(=O)O
Serum [7]
  Retention_time: 61.2 min

## N=C(N)NCCC[C@H](NC(=O)[C@@H]1CCCN1C(=O)[C@H](CCCNC(=N)N)NC(=O)[C@H](Cc1ccccc1)NC(=O)[C@H](Cc1c[nH]c2ccccc12)NC(=O)Cc1cccs1)C(=O)N[C@@H](CC(N)=O)C(N)=O ({Acetyl(2-thienyl)}-WFRPRN-NH2)
Serum [8]
  Drug metabolism: metabolite_detected
[9]
  remaining at 10 min, 1000 µM: 39.8%
Neuromedin-U receptor 2
  Activity: Active
[1]
  Activity: Active
Serum [10]
  Drug metabolism: metabolite_detected
Serum [11]
  Drug metabolism: metabolite_detected
Serum [12]
  Drug metabolism: metabolite_detected

## CC(C)C[C@H](NC(=O)CCc1ccccc1)C(=O)N[C@@H](Cc1ccccc1)C(=O)N[C@@H](CCCNC(=N)N)C(=O)N1CCC[C@H]1C(=O)N[C@@H](CCCNC(=N)N)C(=O)N[C@@H](CC(N)=O)C(N)=O (Hydrocinnamoyl-LFRPRN-NH2)
Serum [13]
  Drug metabolism: metabolite_detected
Serum [8]
  Drug metabolism: metabolite_detected
[9]
  remaining at 10 min, 1000 µM: 64%
Neuromedin-U receptor 2
  Activity: Active
[1]
  Activity: Active
Serum [3]
  Drug metabolism: metabolite_detected
Serum [14]
  Drug metabolism: metabolite_detected
Serum [12]
  Drug metabolism: metabolite_detected
